Measurements: ChEMBL document CHEMBL4118028, “Sesquiterpene Quinones/Hydroquinones from the Marine Sponge Spongia pertusa Esper” (J Nat Prod, 2017)

Experiments:
[1] = system: A549; assay: Cytotoxicity against human A549 cells after 72 hrs by CCK8 assay; assay type: functional, cell-based; conditions: A549, 72 h
[2] = system: HeLa; assay: Cytotoxicity against human HeLa cells after 72 hrs by CCK8 assay; assay type: functional, cell-based
[3] = system: U-937; assay: Cytotoxicity against human U937 cells after 72 hrs by CCK8 assay; conditions: U-937, 72 h
[4] = system: HepG2; assay: Cytotoxicity against human HepG2 cells after 72 hrs by CCK8 assay; conditions: HepG2, 72 h
[5] = target: Cyclin-dependent kinase 2 (Homo sapiens, UniProt P24941); assay: Binding affinity to CDK2 (unknown origin) by surface plasmon resonance analysis
Procedure, shortened: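 CDK-2 amine-coupled to CM5 chip flow cell 2 (50 μg/mL in 10 mM acetate pH 4.5, ~5500 RU). BSA reference cell (pH 3.8, ~6000 RU) subtracted. Running buffer PBS pH 7.4, 25 °C, 30 μL/min. Analytes at several concentrations injected 120 s, 120 s dissociation, with solvent correction. Glycine-HCl pH 2.1 regeneration for 30 s. Kd from steady-state affinity model fit.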

| Structure (SMILES) | IC50 [1] [µM] | also measured |
| --- | --- | --- |
| CCOC1=CC(=O)C2=C(C[C@@H]3[C@@]4(C)CCCC(C)(C)[C@@H]4CC[C@@]3(C)O2)C1=O | > 10 | – |
| C=C1CCC[C@H]2[C@](C)(CC3=C(O)C(=O)C=C(NCCc4ccccc4)C3=O)[C@@H](C)CC[C@]12C | > 10 | IC50 [2]: 5.4 µM; IC50 [3]: 0.6 µM; IC50 [4]: 3.5 µM |
| COc1cccc2c1C(=O)c1c(O)c3c(c(O)c1C2=O)C[C@@](O)(C(=O)CO)C[C@@H]3O[C@H]1C[C@H](N)[C@H](O)[C@H](C)O1 [DOXORUBICIN] | 0.1 | – |
| C=C1CCC[C@@H]2[C@@]1(C)CC[C@@]1(C)OC3=C(C[C@@]21C)C(=O)C(NC)=CC3=O | > 10 | – |
| C=C1CCC[C@H]2[C@]3(C)CC4=C(O[C@]3(C)CC[C@]12C)C(=O)C=C(OCC)C4=O | > 10 | – |
| C=C1CCC[C@H]2[C@]3(C)CC4=C(O[C@]3(C)CC[C@]12C)C(=O)C=C(NC)C4=O | > 10 | Kd [5]: 4.8 µM |
| C=C1CCC[C@@]23OC4=C(C[C@]2(C)[C@@H](C)CC[C@@]13C)C(=O)C(OCC)=CC4=O | > 10 | – |
| C=C1CCC[C@@]23OC4=C(C[C@]2(C)[C@@H](C)CC[C@@]13C)C(=O)C(NC)=CC4=O | > 10 | – |
